# Experimental data taken from ChEMBL document CHEMBL3232893, “Design of antiviral stapled peptides containing a biphenyl cross-linker” (Bioorg Med Chem Lett, 2014).
# Key:
# [1] = test system: Human immunodeficiency virus 1; assay: Antiviral activity against HIV-1 3B infected in human MT-2 cells assessed as reduction in p24 antigen level incubated for overnight measured on fourth day post infection by multi-cycle infection assay based sandwich ELISA; format: functional, organism-based; settings: Human immunodeficiency virus 1, 3B, MT2
# In short: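 Multi-cycle infection in MT-2 cells; read-out is reduction of p24 levels. IC50 derived from dose-response.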
# [2] = test system: Human immunodeficiency virus 1; assay: Antiviral activity against HIV-1 pseudotyped virus expressing HIV-1 isolate AG envelope CRF02_AG (clone 211) assessed as reduction of luciferase production after 3 days by single-cycle neutralization assay; format: functional, organism-based; settings: Human immunodeficiency virus 1, 72 h
# In short: (§1)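 Single-cycle assay using pseudoviruses carrying Env from primary HIV-1 isolates of subtypes A, A/D, A/G, B, C and D reference viruses. Read-out is luciferase production, and IC50 is determined.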
# [3] = test system: Human immunodeficiency virus 1; assay: Antiviral activity against HIV-1 pseudotyped virus expressing HIV-1 isolate D envelope QD435.100M.ENV.E1 assessed as reduction of luciferase production after 3 days by single-cycle neutralization assay; format: functional, organism-based; settings: Human immunodeficiency virus 1, 72 h; in short: as §1
# [4] = test system: Human immunodeficiency virus 1; assay: Antiviral activity against HIV-1 NL4-3-HXB2 pseudovirus co-transfected with luciferase gene infected in human TZM-bl cells assessed as reduction of luciferase production after 3 days by single-cycle neutralization assay; format: functional, organism-based; settings: Human immunodeficiency virus 1, NL4-3-HXB2, TZM-bl, 72 h
# In short: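 Single-cycle neutralization in TZM-bl cells; read-out is reduction of luciferase production. IC50 derived from dose-response.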
# [5] = test system: Human immunodeficiency virus 1; assay: Antiviral activity against HIV-1 pseudotyped virus expressing HIV-1 isolate C envelope HIV-26191-2, clone 48 assessed as reduction of luciferase production after 3 days by single-cycle neutralization assay; format: functional, organism-based; settings: Human immunodeficiency virus 1, 72 h; in short: as §1
# [6] = test system: Human immunodeficiency virus 1; assay: Antiviral activity against HIV-1 pseudotyped virus expressing HIV-1 isolate C envelope HIV-25925-2, clone 22 assessed as reduction of luciferase production after 3 days by single-cycle neutralization assay; format: functional, organism-based; settings: Human immunodeficiency virus 1, 72 h; in short: as §1
# [7] = test system: Human immunodeficiency virus 1; assay: Antiviral activity against HIV-1 pseudotyped virus expressing HIV-1 isolate A envelope QF495.23M.ENV.B2 assessed as reduction of luciferase production after 3 days by single-cycle neutralization assay; format: functional, organism-based; settings: Human immunodeficiency virus 1, 72 h; in short: as §1
# [8] = test system: Human immunodeficiency virus 1; assay: Antiviral activity against HIV-1 pseudotyped virus expressing HIV-1 isolate AD envelope QA790.204I.ENV.A4 assessed as reduction of luciferase production after 3 days by single-cycle neutralization assay; format: functional, organism-based; settings: Human immunodeficiency virus 1, 72 h; in short: as §1
# [9] = test system: Human immunodeficiency virus 1; assay: Antiviral activity against HIV-1 pseudotyped virus expressing HIV-1 isolate B envelope pRHPA4259 clone 7 (SVPB14) assessed as reduction of luciferase production after 3 days by single-cycle neutralization assay; format: functional, organism-based; settings: Human immunodeficiency virus 1, 72 h; in short: as §1
# [10] = test system: Human immunodeficiency virus 1; assay: Antiviral activity against HIV-1 pseudotyped virus expressing HIV-1 isolate B envelope pREJO4541 clone 67 (SVPB16) assessed as reduction of luciferase production after 3 days by single-cycle neutralization assay; format: functional, organism-based; settings: Human immunodeficiency virus 1, 72 h; in short: as §1
# [11] = Binding affinity to HIV-1 Yu2 full-length gp120 by surface plasmon resonance analysis; set-up: species or system Human immunodeficiency virus type 1 (isolate YU2)
# In short: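 Gp120 binding was measured by SPR. Sensorgrams were fitted to a 1:1 Langmuir model to give ka and kd, and Kd was calculated from these rate constants.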
# [12] = test system: Human immunodeficiency virus 1; assay: Antiviral activity against HIV-1 pseudotyped virus expressing HIV-1 isolate D envelope QA465.59M.ENV.A1 assessed as reduction of luciferase production after 3 days by single-cycle neutralization assay; format: functional, organism-based; settings: Human immunodeficiency virus 1, 72 h; in short: as §1
# [13] = test system: Human immunodeficiency virus 1; assay: Antiviral activity against HIV-1 pseudotyped virus expressing HIV-1 isolate D envelope QD435.100M.ENV.A4 assessed as reduction of luciferase production after 3 days by single-cycle neutralization assay; format: functional, organism-based; settings: Human immunodeficiency virus 1, 72 h; in short: as §1
# [14] = test system: Human immunodeficiency virus 1; assay: Antiviral activity against HIV-1 pseudotyped virus expressing HIV-1 isolate B envelope PVO, clone 4 (SVPB11) assessed as reduction of luciferase production after 3 days by single-cycle neutralization assay; format: functional, organism-based; settings: Human immunodeficiency virus 1, 72 h; in short: as §1
# [15] = test system: Human immunodeficiency virus 1; assay: Antiviral activity against HIV-1 pseudotyped virus expressing HIV-1 isolate D envelope QD435.100M.ENV.B5 assessed as reduction of luciferase production after 3 days by single-cycle neutralization assay; format: functional, organism-based; settings: Human immunodeficiency virus 1, 72 h; in short: as §1
# [16] = test system: Human immunodeficiency virus 1; assay: Antiviral activity against HIV-1 pseudotyped virus expressing HIV-1 isolate A envelope QB726.70M.ENV.B3 assessed as reduction of luciferase production after 3 days by single-cycle neutralization assay; format: functional, organism-based; settings: Human immunodeficiency virus 1, 72 h; in short: as §1
# [17] = test system: Human immunodeficiency virus 1; assay: Antiviral activity against HIV-1 pseudotyped virus expressing HIV-1 isolate C envelope Du156, clone 12 (SVPC3) assessed as reduction of luciferase production after 3 days by single-cycle neutralization assay; format: functional, organism-based; settings: Human immunodeficiency virus 1, 72 h; in short: as §1
# [18] = Cytotoxicity against human TZM-bl cells after 3 days by XTT assay; format: cell-based
# [19] = test system: Human immunodeficiency virus 1; assay: Antiviral activity against HIV-1 pseudotyped virus expressing HIV-1 isolate C envelope ZM233M.PB6, SVPC9 assessed as reduction of luciferase production after 3 days by single-cycle neutralization assay; format: functional, organism-based; settings: Human immunodeficiency virus 1, 72 h; in short: as §1
# [20] = test system: Human immunodeficiency virus 1; assay: Antiviral activity against HIV-1 pseudotyped virus expressing HIV-1 isolate A envelope QH343.21M.ENV.A10 assessed as reduction of luciferase production after 3 days by single-cycle neutralization assay; format: functional, organism-based; settings: Human immunodeficiency virus 1, 72 h; in short: as §1
# [21] = test system: Human immunodeficiency virus 1; assay: Antiviral activity against HIV-1 pseudotyped virus expressing HIV-1 isolate B envelope SC422661, clone B (SVPB8) assessed as reduction of luciferase production after 3 days by single-cycle neutralization assay; format: functional, organism-based; settings: Human immunodeficiency virus 1, 72 h; in short: as §1
# [22] = test system: Human immunodeficiency virus 1; assay: Antiviral activity against HIV-1 pseudotyped virus expressing HIV-1 isolate D envelope QA013.70I.ENV.M12 assessed as reduction of luciferase production after 3 days by single-cycle neutralization assay; format: functional, organism-based; settings: Human immunodeficiency virus 1, 72 h; in short: as §1
# [23] = Cytotoxicity against human MT2 cells after 4 days by XTT assay; format: cell-based
# [24] = test system: Human immunodeficiency virus 1; assay: Antiviral activity against HIV-1 pseudotyped virus expressing HIV-1 isolate AG envelope CRF02_AG (clone 263) assessed as reduction of luciferase production after 3 days by single-cycle neutralization assay; format: functional, organism-based; settings: Human immunodeficiency virus 1, 72 h; in short: as §1
# [25] = test system: Human immunodeficiency virus 1; assay: Antiviral activity against HIV-1 pseudotyped virus expressing HIV-1 isolate B envelope pCAAN5342 clone A2 (SVPB19) assessed as reduction of luciferase production after 3 days by single-cycle neutralization assay; format: functional, organism-based; settings: Human immunodeficiency virus 1, 72 h; in short: as §1
# [26] = Binding affinity to HIV-1 capsid protein C-terminal domain M184A/W185A mutant at 20 uM by isothermal titration calorimetric analysis; set-up: species or system Human immunodeficiency virus 1
# In short: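 ITC: 625 μM CTD M184A/W185A mutant titrated in 10 μL aliquots into 20 μM peptide in the cell. The integrated binding isotherm was fitted to a single-site binding equation to give Kd.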
# [27] = test system: Human immunodeficiency virus 1; assay: Antiviral activity against HIV-1 pseudotyped virus expressing HIV-1 isolate C envelope ZM135M.PL10a, SVPC15 assessed as reduction of luciferase production after 3 days by single-cycle neutralization assay; format: functional, organism-based; settings: Human immunodeficiency virus 1, 72 h; in short: as §1
# [28] = test system: Human immunodeficiency virus 1; assay: Antiviral activity against HIV-1 pseudotyped virus expressing HIV-1 isolate A envelope QF495.23M.ENV.A3 assessed as reduction of luciferase production after 3 days by single-cycle neutralization assay; format: functional, organism-based; settings: Human immunodeficiency virus 1, 72 h; in short: as §1
# [29] = test system: Human immunodeficiency virus 1; assay: Antiviral activity against HIV-1 pseudotyped virus expressing HIV-1 isolate D envelope QA465.59M.ENV.D1 assessed as reduction of luciferase production after 3 days by single-cycle neutralization assay; format: functional, organism-based; settings: Human immunodeficiency virus 1, 72 h; in short: as §1
# [30] = test system: Human immunodeficiency virus 1; assay: Antiviral activity against HIV-1 pseudotyped virus expressing HIV-1 isolate AD envelope QA790.204I.ENV.E2 assessed as reduction of luciferase production after 3 days by single-cycle neutralization assay; format: functional, organism-based; settings: Human immunodeficiency virus 1, 72 h; in short: as §1
compound,measurement,setting,value
CC[C@H](C)[C@H](NC(C)=O)C(=O)N[C@@H](CO)C(=O)N[C@@H](Cc1ccccc1)C(=O)N[C@@H]1CSCc2ccc(cc2)-c2ccc(cc2)CSC[C@@H](C(=O)N[C@@H](CCC(=O)O)C(=O)N[C@@H](CO)C(=O)NCC(=O)N[C@@H](CO)C(N)=O)NC(=O)[C@H](Cc2ccc(O)cc2)NC(=O)[C@H](Cc2ccc(O)cc2)NC(=O)[C@H](CC(=O)O)NC(=O)[C@H](CC(C)C)NC(=O)[C@H](CC(C)C)NC(=O)[C@H](CCC(=O)O)NC1=O,IC50,[1],2.8 µM
same,IC50,[2],4 µM
same,IC50,[3],15.4 µM
same,IC50,[4],1.9 µM
same,IC50,[5],6.3 µM
same,IC50,[6],1.1 µM
same,IC50,[7],10 µM
same,IC50,[8],7 µM
same,IC50,[9],1.6 µM
same,IC50,[10],3.4 µM
same,Kd,[11],7.4 µM
same,IC50,[12],15.4 µM
same,IC50,[13],1 µM
same,IC50,[14],3.5 µM
same,IC50,[15],15.4 µM
same,IC50,[16],15.4 µM
same,IC50,[17],17.9 µM
same,CC50 at 72 h,[18],> 103 µM
same,IC50,[19],3.6 µM
same,IC50,[20],15.4 µM
same,IC50,[21],3.7 µM
same,IC50,[22],15.4 µM
same,CC50 at 96 h,[23],> 103 µM
same,IC50,[24],4.4 µM
same,IC50,[25],4.6 µM
same,Kd,[26],17.5 µM
same,IC50,[27],1 µM
same,IC50,[28],1.4 µM
same,IC50,[29],7.7 µM
same,IC50,[30],7.7 µM
CC[C@H](C)[C@H](NC(C)=O)C(=O)N[C@@H](CO)C(=O)N[C@@H](Cc1ccccc1)C(=O)N[C@@H]1CSCc2ccc(cc2)-c2ccc(cc2)CSC[C@@H](C(=O)N[C@@H](CCC(=O)O)C(=O)N[C@@H](CO)C(=O)NCC(=O)N[C@@H](CO)C(N)=O)NC(=O)[C@H](Cc2ccc(O)cc2)NC(=O)[C@H](Cc2ccc(O)cc2)NC(=O)[C@H](CC(=O)O)NC(=O)[C@H](CC(C)C)NC(=O)[C@H](CC(C)C)NC(=O)[C@H](CCC(N)=O)NC1=O,IC50,[1],5.5 µM
same,IC50,[4],3.1 µM
same,CC50 at 72 h,[18],> 103 µM
same,CC50 at 96 h,[23],> 103 µM
CC[C@H](C)[C@H](NC(C)=O)C(=O)N[C@@H](CO)C(=O)N[C@@H](Cc1ccccc1)C(=O)N[C@@H]1CSCc2ccc(cc2)-c2ccc(cc2)CSC[C@@H](C(=O)N[C@@H](CCC(=O)O)C(=O)N[C@@H](CO)C(=O)NCC(=O)N[C@@H](CO)C(N)=O)NC(=O)[C@H](Cc2ccc(O)cc2)NC(=O)[C@H](Cc2ccc(O)cc2)NC(=O)[C@H](CC(N)=O)NC(=O)[C@H](CC(C)C)NC(=O)[C@H](CC(C)C)NC(=O)[C@H](CCC(=O)O)NC1=O,IC50,[1],8.8 µM
same,IC50,[4],1.8 µM
same,CC50 at 72 h,[18],> 102 µM
same,CC50 at 96 h,[23],> 102 µM
CC[C@H](C)[C@H](NC(C)=O)C(=O)N[C@@H](CO)C(=O)N[C@@H](Cc1ccccc1)C(=O)N[C@@H]1CSCc2ccc(cc2)-c2ccc(cc2)CSC[C@@H](C(=O)N[C@@H](CCC(=O)O)C(=O)N[C@@H](CO)C(=O)NCC(=O)N[C@@H](CO)C(N)=O)NC(=O)[C@H](Cc2ccc(O)cc2)NC(=O)[C@H](Cc2ccc(O)cc2)NC(=O)[C@H](CC(N)=O)NC(=O)[C@H](CC(C)C)NC(=O)[C@H](CC(C)C)NC(=O)[C@H](CCC(N)=O)NC1=O,IC50,[1],5.7 µM
same,IC50,[4],1.6 µM
same,CC50 at 72 h,[18],> 102 µM
same,CC50 at 96 h,[23],51 µM
